# Assay outcomes deposited in PubChem BioAssay by several laboratories.
# B2AR ag: beta2AR agonists driving receptor internalization, primary screen, cell-based, FAP fluorogen, flow cytometry. Beta-2 adrenergic receptor (Homo sapiens), P07550. Am2.2-beta2AR cells. response, % (test concentration not listed). actives 0.43% (n = 340,000). AID 504454, 2011;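 active = response above a set limit, near 3 SD of response in nonfluorescent compounds, cut at about 42% in these data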
# Target sequence (P07550 whole entry, looked up): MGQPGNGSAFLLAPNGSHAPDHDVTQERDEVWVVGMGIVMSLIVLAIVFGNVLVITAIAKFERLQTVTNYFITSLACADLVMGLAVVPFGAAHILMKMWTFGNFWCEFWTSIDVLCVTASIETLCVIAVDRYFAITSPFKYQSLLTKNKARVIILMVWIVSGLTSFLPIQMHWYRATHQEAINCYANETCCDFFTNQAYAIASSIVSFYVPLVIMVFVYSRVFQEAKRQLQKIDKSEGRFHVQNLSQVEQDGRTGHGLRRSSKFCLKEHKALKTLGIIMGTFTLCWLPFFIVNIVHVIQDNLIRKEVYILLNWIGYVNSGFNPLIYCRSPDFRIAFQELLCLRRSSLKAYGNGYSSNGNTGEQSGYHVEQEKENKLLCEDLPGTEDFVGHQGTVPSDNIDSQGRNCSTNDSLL
# Exocytosis inh: LAMP-1 surface exposure blockers, TALL-104 cells – cell-based, flow cytometry, MLPCN library, primary screen | TALL-104 LAMP-1 surface exposure; cells stimulated with thapsigargin and PMA | inhibition, % at 10 µM | actives 0.66% (n = 360,000) | AID 651702, 2012;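 active = inhibition above about 55%, limit read from the data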
# rCAG RNA binder: binders of r(CAG) RNA repeats, primary screen, biochemical, fluorescence. inhibition, % at 3 µM. r(CAG) RNA repeat, TO-PRO-1 dye displacement fluorescence. actives 1.3% (n = 370,000);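 active = inhibition above the plate cutoff, the mean of all test compounds on that plate plus 3 SD, cut at about 35% in these data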;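 note: 0% = DMSO alone and 100% = 100 µM mitoxantrone as full dye displacement; higher means more dye released from RNA so lower well fluorescence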
# V-ATPase pHluor: regulators of yeast V-ATPase proton pumping, primary screen, pHLuorin cytosolic pH fluorescence. S. cerevisiae. response, % at 10 µM. actives 0.37% (n = 350,000); in the data active = response mostly above about 7.3%, no sharp cut-off; inactive = mostly below about 5.4%; note: actives read high
# T cell modulator: modulators of CD8 T cell-vesicle binding, primary screen, mouse 2C CD8+ T cells, flow cytometry; 2C CD8+ T cell-vesicle binding; active compounds read low; response (vesicle binding), % at 7 µM; actives 0.068% (n = 330,000); AID 2052, 2009;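 active = response, share of CD8 T cells binding vesicles, and their 90th percentile fluorescence all below set limits, cut at about 80% in these data, passing the limit was not always enough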;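 note: values below 100% mean blocked vesicle binding to the CD8+ T cells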
#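 Read-out – percent CD8+ FL2 mean versus row control · System – murine 2C transgenic CD8+ T lymphocytes · Times – 1.5 h cell–vesicle binding at 37 °C, then 20 min icy labelling · Control set – naked vesicles low, QL9 vesicles with vehicle high · Detection – cytometric PE anti-B7-1 and Alexa647 anti-CD8 signals after 1% paraformaldehyde fixation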
# MPTP block: mitochondrial permeability transition pore inhibitors, primary screen, biochemical, isolated mouse mitochondria, absorbance; Ca2+ swelling absorbance, 30 min; inhibition, % at 10 µM; actives 1.4% (n = 360,000); AID 602449, 2012;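 active = inhibition of 50% or more, scaled per plate between neutral and stimulator controls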;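 note: 0% = DMSO wells given calcium and 100% = 1 mM EGTA wells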
# The depositor's hits bear a star; i = inactive; . = no result shown. Compounds with a hit are over-represented: about 3.8% of the library has one in this group of screens.
SMILES,B2AR ag,Exocytosis inh,rCAG RNA binder,V-ATPase pHluor,T cell modulator,MPTP block
COc1cc(NC(=O)c2cc3ccccc3cc2O)c(OC)cc1Cl,21.1,32.4,47.0*,-4.3,168.1,27.0
COC(=O)c1ccc(S(=O)(=O)N2CCC(NC(=O)CCc3ccccc3)CC2)cc1,.,.,1.9,.,.,.
O=C(Nc1ccc2c(c1)OCO2)O[C@@H]1C[C@H]2CCCC(=O)N3CC[C@@H](C1)[C@@H]23,-2.5,-4.3,2.4,1.5,473.4,-0.7
COc1cc(/C=C/C(=O)c2ccc3c(c2)OCCO3)cc(Br)c1OCC(=O)N(C)C,9.7,101.8*,7.4,-2.7,99.2,0.1
C/C(=N\Nc1cc(C)nc(NCc2ccccc2)n1)c1cccc([N+](=O)[O-])c1,15.0,94.1*,-0.1,-6.3,62.4,0.8
CCOC(=O)c1sc(NC(=O)CSc2ncn[nH]2)c(C#N)c1C,-0.3,-1.3,13.1,-2.0,14.9*,8.0
Cc1ccccc1N=C1Nc2ccccc2N[C@]12C[C@H]1CCC(=O)N3CC[C@@H](C2)[C@@H]13,8.8,57.6*,-0.9,5.7,.,-2.4
CCc1ccc(S(=O)(=O)Nc2ccc(O)c3c(=O)cc(-c4ccccc4Cl)oc23)cc1,1.5,75.6*,22.4,5.7,314.3,3.3
COc1ccc(OC)c(S(=O)(=O)NCC2CCN(C(=O)C(=O)c3cc4ccccc4o3)CC2)c1,.,.,5.7,.,.,.
O=S(=O)(c1ccc(N2CCN(c3ccc(F)cc3)CC2)cc1)N1CCCC1,-0.5,-4.2,5.2,-2.4,305.6,-0.6
O=C(NNC1=C(C(=O)C(F)(F)F)CCC1)c1cccc(O)c1,4.8,-3.6,3.0,-2.5,221.7,0.0
CCN(C(=O)[C@@H](C)[C@@H](O)c1ccc(Cl)cc1)c1ccccc1,.,.,0.0,.,.,.
Cc1cc(C(N)=O)c2ccccc2n1,3.4,-0.8,-0.3,0.0,538.2,-0.5
COc1ccccc1NNC(=O)C(O)(c1ccccc1)c1ccccc1,3.4,104.1*,4.0,-1.6,214.7,2.0
COc1ccccc1C1=NOC(COc2ccc3c(C)cc(=O)oc3c2)C1 (stereo not drawn),44.2*,10.4,-1.5,-1.5,716.8,-0.1
Cc1c(NS(=O)(=O)c2cccs2)cccc1-c1nc2cccnc2s1,-0.2,-1.9,12.5,-0.9,213.7,6.6
Cc1nc2sc3c(NCc4ccco4)ncnc3c2c2c1COC(C)(C)C2,-15.7,-7.1,1.8,2.0,244.3,-5.1
CC(=O)O[C@H]1C=C[C@@H](C#Cc2ccc(C(C)(C)C)cc2)O[C@@H]1COC(=O)Nc1ccccc1,.,.,9.5,.,.,.
COc1ccc(S[C@]2(C(=O)N(C)C)CC(=O)N(C(=O)c3ccccc3)[C@@H]2c2ccc(OC)cc2)cc1,.,.,5.8,.,.,.
CCCCOCCCNC(=O)C[C@H]1C(=O)N(Cc2ccc(OC)cc2)C2=CCCC[C@@]21C(=O)OCC,.,.,-1.1,.,.,.
Cc1ccc(/C=C/C(=O)NCCc2cccc(Cl)c2)o1,13.2,64.0*,0.5,0.8,148.1,0.8
Fc1ccc(-c2csc3ncnc(N4CCN(c5ccccc5)CC4)c23)cc1,-2.4,-3.9,5.4,9.8,121.7,1.2
C=C1C(=O)C23CCC4C(C)(C(=O)OC)CCCC4(C)C2CCC1(O)C3 (stereo not drawn),95.6*,-6.6,1.8,-5.7,.,-1.5
C[C@H](O)[C@@H]1CN2CCc3ccc(N4CCOCC4)cc3[C@@H]2C[C@@H]1N(C)C(=O)c1cccc(Cl)c1,.,.,0.2,.,.,.
COc1ccc(N=C2S/C(=C\c3ccc(OC(C)C(=O)O)c(OC)c3)C(=O)N2CCc2c[nH]c3ccccc23)cc1 (stereo not drawn),3.0,1.5,49.0*,-1.6,.,1.0
SMILES,B2AR ag,Exocytosis inh,rCAG RNA binder,V-ATPase pHluor,T cell modulator,MPTP block
Cc1ccc(C(=O)C(c2ccccc2)N2Cc3ccccc3C2=N)cc1 (stereo not drawn),80.7*,1.9,.,2.9,115.6,40.0
Brc1ccccc1C1Cc2nnccc2CN1 (stereo not drawn),.,.,3.2,.,.,.
CS(=O)(=O)c1ccc(C(=O)OCc2nnc(-c3ccc(Cl)cc3)o2)cc1[N+](=O)[O-],93.4*,59.7*,.,0.1,333.4,-0.7
COc1ccc(C(C(=O)NCc2ccccc2)N(Cc2ccco2)C(=O)c2snc(C(N)=O)c2N)cc1OC (stereo not drawn),9.6,55.7*,3.7,0.2,462.0,2.3
CC[C@@H](C)[C@H](CN[C@H](CNC)C(C)C)NC[C@@H](C)c1ccc(CC(C)C)cc1,26.9,2.8,-2.4,-0.2,848.4,4.8
S=c1[nH]nc(-c2cc(-c3ccccc3)n[nH]2)n1/N=C/C(Br)=C/c1ccccc1,9.2,63.4*,33.3,-23.0,436.9,5.7
C[C@]12CCC(=O)CC1=CCC1C3CC=C(C#N)[C@@]3(C)CC[C@@]12O (stereo partly drawn),-145.6,6.6,-7.6,71.4*,214.4,-0.4
C[C@H](CO)N1C[C@H](C)[C@@H](CN(C)C(=O)Nc2ccc3c(c2)OCO3)OCc2cn(nn2)CCCC1=O,.,.,1.7,.,.,.
Cc1ccc(/C=N/Nc2ccc(C(=O)O)cc2)s1,2.3,-1.0,24.0,-2.4,510.9,0.2
O=C1/C(=C/c2ccc(N3CCOCC3)o2)SC(=Nc2ccccc2)N1CCc1c[nH]c2ccccc12,i,75.2*,.,3.5,767.4,-0.8
COC(=O)c1cc2c(c3c4ccccc4n(S(=O)(=O)c4ccc(OC)cc4)c13)C(=O)N(Cc1ccco1)C2,.,.,24.6,.,.,.
O=c1oc(Cl)c(Cl)c2ccccc12,62.2*,8.0,2.3,-2.3,347.3,0.7
CC(=O)N1CCN(C(=O)c2ccc(CNC(=O)c3cccc(Br)c3)cc2)CC1,.,.,-0.1,.,.,.
COc1ccc(N/C(=C\C(=O)c2ccccc2)c2ccccc2)cc1OC,.,.,3.4,.,.,.
CCCCCCN1CC(O)=C(c2nc3ccccc3[nH]2)C1=N,6.4,1.0,-5.8,13.2*,297.5,-1.2
Cc1ncc([N+](=O)[O-])n1Cc1cccc(F)c1,-1.8,-1.2,-1.6,-0.2,72.2*,3.1
COc1cc(N=c2ssnc2Cl)cc(OC)c1OC,-2.1,99.3*,2.8,-0.4,434.5,-0.2
COC(=O)CSc1nnc(-c2ccc(NS(=O)(=O)c3ccc(C)c(C)c3)cc2)o1,.,.,17.5,.,.,.
Cn1nccc1C(=O)Nc1sc2c(c1C#N)CCCC2,-25.3,3.8,10.8,0.4,200.8,1.7
CC(NCc1ccco1)C(=O)N1CCN(c2ccc(F)cc2)CC1 (stereo not drawn),.,.,3.0,.,.,.
O=C(/C=C/c1ccc(Cl)cc1)NCCSc1ccccc1,-2.4,0.7,2.1,2.5,i,45.1
